From article PMC3104004 (European Journal of Nuclear Medicine and Molecular Imaging, 2011)

Key:
[1] = tested on: kidney of PC-3-bearing mice; conditions: PC-3-bearing athymic mice, 30 min after injection; ref 26 (Zheng et al.); cited from earlier work
[2] = tested on: human prostate VCaP xenografts; assay: Dynamic PET scanning with quantitative VOI analysis in VCaP tumour-bearing mice; format: in vivo, male NMRI nu/nu mice
In short: (§1)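 Male NMRI nu/nu mice, 6–7 weeks old, inoculated s.c. in the right shoulder with ~5×10^6 VCaP or PC-3 cells in PBS. Under isoflurane/oxygen, prone, on a microPET with a heating mat. Test tracer 100 μl (8.1–1.2 MBq) given by tail-vein cannula; dynamic full-body scan for 20 min from injection. Tumour VOIs drawn manually, averaged over two analysts. %ID/g = VOI activity/injected dose ×100; steady-state taken from last 10 min; median, IQR; Mann-Whitney U.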

PC-3 tumours = assay: Dynamic PET scanning with quantitative VOI analysis in PC-3 tumour-bearing mice; format: in vivo, male NMRI nu/nu mice; conditions: tail vein injection 100 μl; last 10 min of 20 min scan; N = 3
In short: as §1

[3] = tested on: VCaP tumour and preselected organs; assay: Ex vivo biodistribution in VCaP tumour-bearing mice; set-up: species or system male NMRI nu/nu mice; conditions: 30 min after injection, 100 μl iv
In short: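 Done after PET. VCaP-bearing mice killed 60 min after i.v. tail-vein 68Ga-labelled bombesin-analogue tracer (300 pmol, 1.5–0.5 MBq), or 30 min after 18F-choline tracer (100 μl, 8.1–1.2 MBq). Gamma-counted: tumour, liver, heart, blood, muscle, tail, kidneys, pancreas and colon. %ID/g corrected for activity left in the tail; mean ± SD, four mice per tracer; unpaired t-test.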

SMILES	kidney uptake [1] [%ID/g]	time at which tumour uptake reached a plateau phase ([2]; dynamic PET, VCaP tumour, after injection)	VCaP tumour uptake determined from PET at steady-state (plateau phase) ([2]; tail vein injection 100 μl, 8.1–1.2 MBq, 10–20 min after injection, N = 8) [%ID/g]	PC-3 tumour uptake from PET (plateau phase) (PC-3 tumours) [%ID/g]	uptake in blood ([3]; VCaP-bearing mice, N = 4) [%ID/g tissue]	uptake in heart ([3]; VCaP-bearing mice, N = 4) [%ID/g tissue]	uptake in kidneys ([3]; VCaP-bearing mice, N = 4) [%ID/g]	uptake in liver ([3]; VCaP-bearing mice, N = 4) [%ID/g tissue]	uptake in muscle ([3]; VCaP-bearing mice, N = 4) [%ID/g tissue]	uptake in pancreas (GRPR-positive) ([3]; VCaP-bearing mice, N = 4) [%ID/g]	VCaP tumour uptake (biodistribution) ([3]; ex vivo counting) [%ID/g]
C[N+](C)([11CH3])CCO [^11C-choline]	5.1 ± 1.8	–	–	–	–	–	–	–	–	–	–
C[N+](C)(C[18F])CCO [^18F-FCH, N-[^18F]-fluoromethyl-N-(2-hydroxyethyl)-N,N-dimethylammonium]	–	less than 10 min	1.6 ± 0.5	1.2 ± 0.3	0.8 ± 0.1	4.7 ± 0.5	35.7 ± 4.1	13.0 ± 1.7	0.9 ± 0.2	3.6 ± 1.0	2.1 ± 0.4
